The nature of data set [1]: Basic dissociation constant, pKa of the compound at 10 mM. Type of data set: physicochemical.
A short description of data set [2]: Acidic dissociation constant, pKa of the compound at 10 mM. It is filed as physicochemical.
The nature of data set [3]: Distribution coefficient, log D of the compound at 10 mM at pH 7.4 by pH-metric method. Type of data set: physicochemical. Particulars: octanol/water.
Data set [4] deals with PBMC. Description: Inhibition of human PBMC-induced phagocytosis of antibody-opsonized RBC at 5 uM incubated for 1 hr prior to RBC addition measured after 2 hrs by phase-contrast microscopy. It is filed as functional. The method in brief: (§1)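 Ficoll-isolated human PBMC cultured overnight (10% FBS, 37 °C, 5% CO2). 7×10^5 cells adhered 1 h on chamber slides, then non-adherent cells removed. Compound or IVIg was added for 1 h, media aspirated, and anti-D-opsonized human R2R2 RBCs added for 2 h. Slides were methanol-fixed and read by phase-contrast, counting ≥100 monocytes for the phagocytosis index. Results are normalized to vehicle (100% phagocytosis). Screen at 5 µM; titration 0.5–100 µM.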

Data set [5] deals with PBMC. Description: Inhibition of human PBMC-induced phagocytosis of antibody-opsonized RBC incubated for 1 hr prior to RBC addition measured after 2 hrs by phase-contrast microscopy. Type of data set: functional, cell-based. The method in brief: as §1
Data set [6] deals with PBMC. The data set can be described thus: Induction of apoptosis in human PBMC assessed as apoptotic index at 10 uM after 1 hr by Annexin V/propidium iodide staining-based FACS analysis relative to IVIg. It is filed as cell-based. Particulars: in the assay text read “relative to vehicle” for “relative to IVIg”. In outline: (§2)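 Ficoll-isolated human PBMC cultured overnight in 10% FBS medium, 37 °C, 5% CO2. After 1 h adherence, non-adherent cells removed, and the rest were exposed to compound at 10 and 100 µM for 1 h. Cells were then scraped and stained with Annexin V-APC plus PI (1 µg/mL) for flow cytometry. AI = fold increase in % apoptotic cells (Annexin V+ and Annexin V+/PI+) over vehicle.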

Data set [7] has as its system PBMC. The data set can be described thus: Induction of apoptosis in human PBMC assessed as apoptotic index at 100 uM after 1 hr by Annexin V/propidium iodide staining-based FACS analysis relative to IVIg. Type of data set: cell-based. The note with it: in the assay text read “relative to vehicle” for “relative to IVIg”. The method in brief: as §2

Take `Cc1cc(O)n(Cc2cc(C)nn2-c2ccccc2)n1`: the pKa at 10000 µM in data set [1] turned out to be 2.3; in data set [2] it was 8.4. Moreover, in data set [3], the pH-dependent lipophilicity (logD) at 10000 µM amounted to 4.3. In the data set with PBMC [4], this compound yielded an inhibition at 5 µM of 58%. This compound came in with an IC50 with PBMC [5] of 14 µM. Besides, the Ratio with PBMC [6] is 1.2; in the data set on PBMC [7], 1.3.

`Cc1cc(CNCc2cc(C)nn2-c2ccccc2)n(-c2ccccc2)n1` had a pKa at 10000 µM in data set [1] of 2.2. In addition, the log distribution coefficient (logD) at 10000 µM in data set [3] is 5. This compound also had an inhibition at 5 µM with PBMC [4] of 20%. Moreover, the Ratio with PBMC [6] is 1.1; in the data set on PBMC [7] it was 0.9.

Take `Cc1cc(Oc2c(N)c(C)nn2-c2ccccc2)n(-c2ccccc2)n1`: the pKa at 10000 µM in data set [1] came out at 3.4. In data set [3], this compound displayed a pH-dependent lipophilicity (logD) at 10000 µM of 4. The compound further showed an inhibition at 5 µM in the data set with PBMC [4] of 2%. Moreover, the Ratio in the data set with PBMC [6] came out at 1.2; in the data set on PBMC [7], 1.

As for `Cc1cc(OCC2CCCN2Cc2ccccc2)n(-c2ccccc2)n1` (stereo unspecified), the pKa at 10000 µM in data set [1] came to 2.4. This compound also gave a logD at 10000 µM in data set [3] of 4.5. Moreover, at 5 µM the inhibition with PBMC [4] was 15%. Besides, the results for the Ratio with PBMC [6] and in the data set with PBMC [7] were 1.1 and 0.9, respectively.

For the compound `Cc1cc(OCc2cc(C)nn2-c2ccccc2)n(CCN)n1`, the pKa at 10000 µM in data set [1] was found to be 2.5. For the same compound, the logD at 10000 µM in data set [3] turned out to be 5. In addition, the inhibition at 5 µM in the data set on PBMC [4] worked out at 33%. For the same compound, the Ratio in the data set on PBMC [6] came out at 1.1; in the data set with PBMC [7], 1.

In data set [1], `Cc1cc(COc2cc(C)nn2-c2ccc([N+](=O)[O-])cc2)n(-c2ccccc2)n1` displayed a pKa at 10000 µM of 2. The compound also displayed a logD at 10000 µM in data set [3] of 3.7. The compound further showed an inhibition at 5 µM with PBMC [4] of 16%. Moreover, the Ratio in the data set with PBMC [6] and in the data set with PBMC [7] was 0.8 each time.

As for `Cc1cc(COc2cc(C)nn2-c2ccccc2)n(-c2ccccc2)n1`, the pKa at 10000 µM in data set [1] worked out at 2.7. This compound came in with a log distribution coefficient (logD) at 10000 µM in data set [3] of 2.2. The same compound showed an inhibition at 5 µM in the data set with PBMC [4] of 16%. Further, the Ratio turned out to be 1.1 in the data set with PBMC [6] and 0.9 with PBMC [7].

Regarding `Cc1cc(SSc2cc(C)nn2-c2ccccc2)n(-c2ccccc2)n1`, the pKa at 10000 µM in data set [1] turned out to be 4.8. In data set [3], the logD at 10000 µM amounted to 3.2. Further, in the data set on PBMC [4], the inhibition at 5 µM was found to be 45%. For the same compound, the Ratio in the data set on PBMC [6] was 1; in the data set on PBMC [7], 5.4.

In data set [1], `Cc1nn(-c2ccccc2)c(SSc2c(C(=O)c3ccccc3)c(C)nn2-c2ccccc2)c1C(=O)c1ccccc1` returned a pKa at 10000 µM of 3.2. The log distribution coefficient (logD) at 10000 µM in data set [3] amounted to 8. The same compound returned an inhibition at 5 µM with PBMC [4] of 32%. For the same compound, the Ratio in the data set on PBMC [6] is 0.8; in the data set with PBMC [7] it was 1.

Turning to `Cc1cc(CCc2cc(C)nn2-c2ccccc2)n(-c2ccccc2)n1`, the pKa at 10000 µM in data set [1] turned out to be 2.5. Further, in data set [3], the logD at 10000 µM was 1.3. In the data set on PBMC [4], this compound displayed an inhibition at 5 µM of 14%. Further, the Ratio with PBMC [6] is 1; in the data set with PBMC [7], 0.9.

Take `Cc1nn(-c2ccccc2)c(S)c1C(=O)c1ccccc1`: the pKa at 10000 µM came to 2.9 in data set [1] and 10.3 in data set [2]. In data set [3], this compound returned a pH-dependent lipophilicity (logD) at 10000 µM of -0.3. This compound had an inhibition at 5 µM in the data set with PBMC [4] of 0%. Moreover, the Ratio in the data set on PBMC [6] amounted to 2; with PBMC [7], 1.6.

Consider `Cc1cc(COc2cc(C)nn2C2CCCC2)n(-c2ccccc2)n1`, for which, in data set [1], the pKa at 10000 µM was 2.7. The logD at 10000 µM in data set [3] came to 1.7. Besides, at 5 µM the inhibition in the data set with PBMC [4] was 17%. Besides, the Ratio in the data set with PBMC [6] came out at 0.9; in the data set on PBMC [7], 1.2.

`Cc1nn(-c2ccccc2)c(S)c1C(=O)c1ccno1` displayed an IC50 with PBMC [5] of 250 µM.

`Cc1cc(OCCOc2cc(C)nn2-c2ccccc2)n(-c2ccccc2)n1` returned a pKa at 10000 µM in data set [1] of 2.2. This compound came in with a log distribution coefficient (logD) at 10000 µM in data set [3] of -1.6. This compound also returned an inhibition at 5 µM with PBMC [4] of 4%. Also, the Ratio in the data set on PBMC [6] and in the data set on PBMC [7] was 1 each time.

As for `Cc1cc(OCc2cc(C)nn2-c2ccccc2)n(CC(=O)O)n1`, the pKa at 10000 µM in data set [1] turned out to be 7.3; in data set [2], 3.4. The logD at 10000 µM in data set [3] amounted to 1.2. In addition, in the data set with PBMC [4], 5 µM produced 10% inhibition. In addition, the Ratio with PBMC [6] is listed as 1.1; with PBMC [7], 1.2.

As for `Cc1cc(OCc2cc(C)nn2-c2ccccc2)[nH]n1`, the pKa at 10000 µM in data set [1] stood at 2.4; in data set [2], 12.5. In data set [3], this compound had a logD at 10000 µM of 2.9. This compound gave an inhibition at 5 µM in the data set on PBMC [4] of 6%. The Ratio in the data set on PBMC [6] and with PBMC [7] was 1 throughout.

As to `Cc1cc(OCc2cc(C)nn2-c2ccccc2)n(CC2CCCCC2)n1`, the pKa at 10000 µM in data set [1] turned out to be 3.6. For the same compound, the log distribution coefficient (logD) at 10000 µM in data set [3] was found to be 4.3. Moreover, in the data set on PBMC [4], testing at 5 µM gave an inhibition of 45%. The results for the Ratio with PBMC [6] and in the data set on PBMC [7] were 1 and 1.1, respectively.

As for `Cc1cc(COc2cc(C)nn2-c2ccccc2)n(Cc2ccccc2)n1`, the pKa at 10000 µM in data set [1] was 2.1. In data set [3], this compound returned a log distribution coefficient (logD) at 10000 µM of 5.3. For the same compound, the inhibition at 5 µM in the data set with PBMC [4] came out at 0%. Moreover, the Ratio was 1.1 in the data set with PBMC [6] and 1 in the data set with PBMC [7].

The record behind these values is ChEMBL document CHEMBL3259807, “Structure-activity relationships of pyrazole derivatives as potential therapeutics for immune thrombocytopenias” (Bioorg Med Chem, 2014).
